An excerpt weighted towards active compounds, which were near 4.2% of everything screened.
SKKanGAS inh = S. pyogenes SKKanGAS growth inhibitors in kanamycin, primary screen, streptokinase expression inhibitor project, SKKanGAS strain, BacTiter-Glo luminescence; 6 h; inhibition, % at 7.5 µM; 300,000 compounds, 1.3% hits; AID 1662, 2009;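 active means mean replicate score, as percent of positive control median, at least 50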;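 further: strain carries kanamycin resistance gene driven by streptokinase promoter and grows in 40 µg/ml kanamycin; loss of luminescence reflects streptokinase promoter inhibition or plain growth inhibition; 0% = median of DMSO wells and 100% = positive control at its reference dose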
WT yeast gro inh = growth inhibition of WT strain, primary screen, mitochondrial fusion inhibitor project, WT and mutant strains, chemical genetic. mitochondrial fusion phenotypic screen. inhibition, % at 10 µM. 190,000 compounds, 2.1% hits. AID 1362, 2008; in the data active means inhibition above about 58%; tested in S. cerevisiae
Autophagy mod = autophagy modulators in MEF cells, primary screen, imaging, high-content, MEF GFP-LC3 | 190,000 compounds, 0.98% hits | AID 463193, 2010 | MEF GFP-LC3 puncta imaging; test concentration mostly 10 µM | calls only at 10 µM (by protocol);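 active means percentage of spot-positive cells more than 3 SD above its plate mean, without a fluorescence outlier flag or 80% toxicity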;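 further: spot-positive cell cutoff set from DMSO-treated cells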
Ins promoter up = insulin promoter activators in MIN6 cells, imaging, high-content screening, mouse beta cells; MIN6 insulin promoter-GFP reporter; stronger effect = higher value; z-score at 5 µM; 190,000 compounds, 0.3% hits;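 active means z-score above 3 at 5 µM with at least 500 cells counted in the well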
Rad51 HR inh = human RAD51 strand exchange inhibitors, primary screen, biochemical, fluorescence | DNA repair protein RAD51 homolog 1 (Homo sapiens), Q06609 | hRad51 DNA strand exchange, fluorescence dequenching | inhibition, % at 10 µM | 200,000 compounds, 0.085% hits | AID 1385, 2008;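 active means inhibition above 40% at the single screening dose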;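 further: 0% = DMSO control wells and 100% = blanks with heterologous ssDNA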
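Assay system: Human Rad51 nucleoprotein filaments preassembled on unlabelled ssDNA | Reagent: Donor/quencher-labelled 47-bp dsDNA substrate | Doses: One concentration, 10 µM final | Times: 37 °C 15-min filament assembly, 30-min compound preincubation, 15-min exchange | Technique: Fluorescein emission 520 nm, excitation 485 nm | Benchmarks: Plate control and blank wells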
KCC2 mod = KCC2 cotransporter modulators, thallium flux, primary screen, cell-based, HEK293 KCC2, FluoZin-2 fluorescence, MLSMR; 190,000 compounds, 2.2% hits; KCC2 cells, thallium flux FluoZin-2 fluorescence; B-score of Tl+ flux slope (higher = more flux/activation; lower = inhibition) at 10 µM; AID 1456, 2008;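 active means thallium flux slope and its plate-corrected score both differing from the plate sample mean at a set confidence after two filtering rounds, in either direction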;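 further: slope of fluorescence scaled to starting intensity during 10 to 20 s after thallium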
The depositor's hits bear a star.

Results for O=C(Nc1cc(S(=O)(=O)N2CCOCC2)ccc1Cl)C(=O)c1c(-c2ccccc2)cc2ccccn12 ?
SKKanGAS inh: -2.2; WT yeast gro inh: 98.5*; Autophagy mod: inactive; Ins promoter up: -0.17; Rad51 HR inh: 3.6; KCC2 mod: -1.97

What do the screens show for `CN1C(=O)c2ccccc2Sc2ccc(NC(=O)N3CCCC3)cc21`?
SKKanGAS inh: 24.0; WT yeast gro inh: 78.7*; Autophagy mod: inactive; Ins promoter up: 0.22; Rad51 HR inh: 0.0; KCC2 mod: -1.82

What do the screens show for `CCNc1ccc(C(=O)NN=C2CCCC2)cc1[N+](=O)[O-]`?
SKKanGAS inh: 1.4; WT yeast gro inh: 7.7; Autophagy mod: inactive; Ins promoter up: 0.73; Rad51 HR inh: 19.9; KCC2 mod: 0.0238

How did COc1ccc(-c2nnc(SCc3nnc(-c4ccccc4)o3)n2-c2ccccc2)cc1 do in these assays?
SKKanGAS inh: -0.5; WT yeast gro inh: 4.6; Autophagy mod: inactive; Ins promoter up: -0.51; Rad51 HR inh: -1.1; KCC2 mod: -1.01

Results for Cc1c(NC(=S)N2CCN(c3ccc(F)cc3)CC2)c(=O)n(-c2ccccc2)n1C ?
SKKanGAS inh: -4.7; WT yeast gro inh: -9.0; Autophagy mod: inactive; Ins promoter up: 0.33; Rad51 HR inh: 2.8; KCC2 mod: -0.955

Results for Cc1cc(C)cc(N(CC(=O)NC2CCCCC2)C(=O)CCCC(=O)Nc2ccccn2)c1 ?
SKKanGAS inh: -1.9

What do the screens show for `O=C(CCN1C(=O)/C(=C/c2ccccc2Cl)SC1=S)NNC(=O)c1ccccc1O`?
SKKanGAS inh: 60.3*

What do the screens show for `CC1CC(C)CN(c2ncc3c(n2)CC(c2ccccc2Cl)CC3=O)C1` (centres undefined)?
SKKanGAS inh: 62.6*; WT yeast gro inh: 25.9; Autophagy mod: inactive; Ins promoter up: -0.08; Rad51 HR inh: 1.3; KCC2 mod: -0.329

How did CN(C)c1ccnc(N(Cc2ccccc2)Cc2ccccc2)c1C#N do in these assays?
SKKanGAS inh: 25.8; WT yeast gro inh: 80.5*; Autophagy mod: inactive; Ins promoter up: 0.29; Rad51 HR inh: 7.7; KCC2 mod: -1.37

Results for CN(C(=O)c1cccc(COc2ccc(Cl)cc2Cl)c1)c1ccccc1 ?
SKKanGAS inh: 21.1; WT yeast gro inh: 76.6*; Autophagy mod: inactive; KCC2 mod: -1.34

What do the screens show for `S=c1[nH]nc(CSc2nc3ccccc3s2)o1`?
SKKanGAS inh: 15.1; WT yeast gro inh: -1.9; Autophagy mod: inactive; Ins promoter up: -0.77; Rad51 HR inh: -6.9; KCC2 mod: -5.5

How did COc1ccc(C(=O)Nc2ccc(Cl)c(S(=O)(=O)Nc3ccccc3OC)c2)cc1 do in these assays?
SKKanGAS inh: 14.5; WT yeast gro inh: 30.4; Autophagy mod: inactive; Ins promoter up: -0.72; Rad51 HR inh: 4.9; KCC2 mod: 0.976

Results for CNC(=S)NNC(=O)Cc1ccccc1 ?
SKKanGAS inh: -4.4; WT yeast gro inh: -6.2; Autophagy mod: inactive; Ins promoter up: 0.29; Rad51 HR inh: -0.3

What do the screens show for `Cc1ccc(C(C)C)c(OCc2ccc(C(=O)N/N=C/c3cccc(O)c3O)cc2)c1`?
SKKanGAS inh: 86.3*; WT yeast gro inh: -17.2; Autophagy mod: inactive; Ins promoter up: inconclusive; Rad51 HR inh: -2.5; KCC2 mod: 0.155

How did CC(C)C1N(C(=O)N2CCOCC2)CCN1S(=O)(=O)c1ccccc1 (centres undefined) do in these assays?
SKKanGAS inh: -4.5

What do the screens show for `CCn1nc([N+](=O)[O-])c2c(-c3nc4ccccc4o3)c(N)n(CCCOC)c2c1=O`?
SKKanGAS inh: 2.4; WT yeast gro inh: 1.3; Autophagy mod: active; Ins promoter up: -0.07; Rad51 HR inh: 3.7; KCC2 mod: 1.41

Results for O=C1CCCC/C1=C\Nc1ccc(C(=O)O)c(O)c1 ?
SKKanGAS inh: 4.5; Ins promoter up: -0.05; Rad51 HR inh: -8.6; KCC2 mod: 2.18

Results for CCCCCCn1c(=O)c(C(=O)N/N=C/c2cccc(F)c2)c(O)c2ccccc21 ?
SKKanGAS inh: 62.9*; WT yeast gro inh: -22.3; Autophagy mod: inactive; Ins promoter up: 1.31; Rad51 HR inh: 19.0; KCC2 mod: 1.07

How did Cc1ccn2c(Nc3ccccc3)c(-c3ccccn3)nc2c1 do in these assays?
SKKanGAS inh: 76.3*; WT yeast gro inh: 72.5*; Autophagy mod: inactive; Rad51 HR inh: 5.0; KCC2 mod: -0.677

How did COc1cc(CNc2ccc(N3CCCCC3)cc2)ccc1OCC(=O)NC(C)(C)C do in these assays?
SKKanGAS inh: -3.4

High-throughput results (PubChem BioAssay)
